PRMT1 inh = PRMT1 methyltransferase inhibitors, primary screen, biochemical, fluorescence polarization | inhibition, % at 2.79 µM | Protein arginine N-methyltransferase 1 (Homo sapiens), Q99873 | recombinant PRMT1, activity-based probe fluorescence polarization | AID 652257, 2013 | 1.3% of 370,000 active;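 active = inhibition above about 21% made by adding two undisclosed values, limit read from the data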
TCR CD3 inh = inhibitors of human TCR-CD3 interaction, primary screen, biochemical, fluorescence, TAMRA-labeled TCR probe; AID 651800, 2012; T-cell receptor (TCR); inhibition, % at 9.4 µM; 0.37% of 360,000 active; in the data active = inhibition above about 19%;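 also: recombinant mutant TCR 2C K166C tagged with TAMRA read by polarization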
HTRA1 inh = HTRA1 serine protease inhibitors, primary screen, biochemical, fluorescence polarization, HTS | Q92743 | recombinant HTRA1, FP-rhodamine activity-based probe | inhibition, % at 5.96 µM | 0.5% of 340,000 active | AID 504803, 2011; in the data active = inhibition above about 36%
SIAE inh = human SIAE inhibitors, primary screen, biochemical, fluorescence polarization, FP-Rh probe, 1536-well HTS; inhibition, % at 9.66 µM; 0.69% of 370,000 active; SIAE FP-Rh probe binding;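 active = inhibition above a cutoff: mean of compounds within the control limits plus 3 SD of those, cut at about 17% in these data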
Target sequence (Q9HAT2 whole entry, looked up): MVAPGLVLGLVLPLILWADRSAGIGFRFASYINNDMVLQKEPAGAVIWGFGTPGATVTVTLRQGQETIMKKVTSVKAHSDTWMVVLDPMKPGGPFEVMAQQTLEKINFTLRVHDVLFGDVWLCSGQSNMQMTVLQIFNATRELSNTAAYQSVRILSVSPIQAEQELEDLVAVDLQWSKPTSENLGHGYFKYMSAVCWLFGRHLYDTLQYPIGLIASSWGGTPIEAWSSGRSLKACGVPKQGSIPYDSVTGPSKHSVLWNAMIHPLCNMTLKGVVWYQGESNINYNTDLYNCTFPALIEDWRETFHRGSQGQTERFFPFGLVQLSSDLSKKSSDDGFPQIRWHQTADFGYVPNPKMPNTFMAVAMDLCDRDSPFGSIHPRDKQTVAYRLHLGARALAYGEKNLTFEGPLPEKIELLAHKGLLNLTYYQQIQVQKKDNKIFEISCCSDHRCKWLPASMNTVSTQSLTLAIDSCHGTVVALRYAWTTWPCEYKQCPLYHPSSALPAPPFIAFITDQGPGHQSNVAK
mABHD4 FP = ABHD4 inhibitors, primary screen, biochemical, fluorescence polarization, mouse | 0.54% of 370,000 active | (Lyso)-N-acylphosphatidylethanolamine lipase (Mus musculus), Q8VD66 | inhibition, % at 8.92 µM | AID 720543, 2013 | purified mABHD4, FP-Rh probe fluorescence polarization;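 active = inhibition exceeding the mean over every tested compound plus 3 SD, cut at about 30% in these data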
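system = mouse ABHD4 enzyme, wild type | medium = HEPES pH 7.0, NaCl, Pluronic buffer | also added = FP-Rh probe | incubation = Enzyme–compound pre-incubation 45 min, then probe 60 min, both 25 °C | technique = fluorescence polarization, excitation 525 nm, emission 598 nm, BODIPY TMR filters | controls = S159A mutant high control, sample median low control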
PRMT1 inh conf = PRMT1 methyltransferase inhibitors, confirmation, biochemical, fluorescence polarization, triplicate. 42% of 3,300 active. recombinant His-PRMT1, activity-based probe fluorescence polarization. AID 687036, 2013. inhibition, % at 2.79 µM. shares compounds with PRMT1 inh;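 active = mean inhibition across replicates above the hit cutoff derived for the earlier primary screen, cut at about 22% in these data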
Numbers stand for hits. Rows were chosen to be rich in hits. Some 2.6% of all compounds tested hit in one or more screens of this group.

Screening Cc1ccc2oc(=O)c(/C=C(\O)c3cccs3)nc2c1 returned PRMT1 inh inactive, TCR CD3 inh inactive, HTRA1 inh inactive, SIAE inh inactive and mABHD4 FP inactive.
Screening CCCC(CCC)=NNc1ccc(S(=O)(=O)Nc2ccccc2OC)cc1[N+](=O)[O-] returned PRMT1 inh inactive, TCR CD3 inh inactive, HTRA1 inh inactive, SIAE inh inactive and mABHD4 FP inactive.
`O=C(O)CSC1CC(=O)N(c2ccc(Cl)c(Cl)c2)C1=O` (stereo unspecified) gave PRMT1 inh 48, TCR CD3 inh inactive, HTRA1 inh inactive, SIAE inh inactive, mABHD4 FP inactive and PRMT1 inh conf 36.
`COc1ccc(Nc2nc(-c3cccs3)cs2)c(OC)c1` gave PRMT1 inh inactive, TCR CD3 inh inactive, HTRA1 inh inactive, SIAE inh inactive and mABHD4 FP inactive.
`Cc1cc(C)n(CC(=O)NC2C(=O)N3C(C(=O)O)=C(CSc4nnc(C)s4)CSC23)n1` (stereo unspecified) gave PRMT1 inh 35.0, TCR CD3 inh inactive, HTRA1 inh inactive, SIAE inh inactive, mABHD4 FP inactive and PRMT1 inh conf inactive.
CCOC(=O)c1cc(CC)sc1N1C(=O)CC(Sc2ccccc2C(=O)O)C1=O (stereo unspecified) was read as PRMT1 inh 54, TCR CD3 inh inactive, HTRA1 inh inactive, SIAE inh inactive, mABHD4 FP inactive and PRMT1 inh conf 56.
Screening O=c1ccc2cc(S(=O)(=O)N3CCN(c4ccccc4)CC3)ccc2[nH]1 returned PRMT1 inh inactive, TCR CD3 inh inactive, HTRA1 inh inactive, SIAE inh inactive and mABHD4 FP inactive.
For O=C(Nc1nnc([C@H]2C[C@H](O)[C@@H](CO)O2)s1)C(c1ccccc1)c1ccccc1 the results were PRMT1 inh inactive, TCR CD3 inh inactive, SIAE inh inactive and mABHD4 FP inactive.
Nc1ccc(C(=O)O)c(O)c1 was read as PRMT1 inh inactive, TCR CD3 inh inactive, HTRA1 inh inactive, SIAE inh inactive and mABHD4 FP inactive.
Screening Cc1ccc(C(=S)N2CCN(Cc3ccccc3)CC2)s1 returned PRMT1 inh 42.1, TCR CD3 inh inactive, HTRA1 inh inactive, SIAE inh inactive, mABHD4 FP inactive and PRMT1 inh conf 52.9.
For CCCCSc1nc2c([nH]1)c(=S)n(C)c(=O)n2C the results were PRMT1 inh inactive, TCR CD3 inh inactive, HTRA1 inh inactive, SIAE inh inactive and mABHD4 FP inactive.
Screening Cc1ccc2nsnc2c1S(=O)(=O)Nc1ccccc1C(=O)O returned PRMT1 inh inactive, TCR CD3 inh inactive, HTRA1 inh inactive, SIAE inh inactive and mABHD4 FP inactive.
CSc1ncccc1C(=O)N1CCN(S(=O)(=O)c2ccc(C)cc2)CC1 was read as PRMT1 inh inactive, TCR CD3 inh inactive, HTRA1 inh inactive, SIAE inh inactive and mABHD4 FP inactive.
For O=C(O)c1ccccc1SC1CC(=O)N(c2ccccc2)C1=O (stereo unspecified) the results were PRMT1 inh 66, TCR CD3 inh inactive, HTRA1 inh inactive, SIAE inh inactive, mABHD4 FP inactive and PRMT1 inh conf 23.
Cc1c(Cl)cccc1NC(=O)C1CC(=O)N(C2CCCC2)C1 (stereo unspecified) was read as PRMT1 inh inactive, TCR CD3 inh inactive, HTRA1 inh inactive, SIAE inh inactive and mABHD4 FP inactive.
For COc1ccc(S(=O)(=O)Nc2cc(Sc3ncn[nH]3)c(O)c3ccccc23)cc1 the results were PRMT1 inh 95.9, TCR CD3 inh inactive, SIAE inh inactive, mABHD4 FP inactive and PRMT1 inh conf 86.9.
`CCCCn1c(N)c(N(CCC(C)C)C(=O)CSc2nc3ccccc3n2C)c(=O)[nH]c1=O` gave PRMT1 inh 27, TCR CD3 inh inactive, HTRA1 inh inactive, SIAE inh inactive, mABHD4 FP inactive and PRMT1 inh conf inactive.
`CN1CCN(C(=O)c2sc(=S)n(-c3ccccc3)c2N)CC1` gave PRMT1 inh 76, TCR CD3 inh inactive, HTRA1 inh inactive, SIAE inh inactive, mABHD4 FP inactive and PRMT1 inh conf 79.
For Nc1ccc(C(=O)N/N=C/c2cn(Cc3ccc(F)cc3)c3ccccc23)cc1 the results were PRMT1 inh inactive, TCR CD3 inh inactive, HTRA1 inh inactive, SIAE inh inactive and mABHD4 FP inactive.
`Cc1nc(SCC(=O)c2ccccc2)n[nH]1` gave PRMT1 inh 54, TCR CD3 inh inactive, HTRA1 inh inactive, SIAE inh inactive, mABHD4 FP inactive and PRMT1 inh conf 43.
O=C(Nc1ccc(Oc2cccnc2)cc1)C1CCN(Cc2cc(Cl)ccc2O)CC1 was read as PRMT1 inh inactive, TCR CD3 inh inactive, HTRA1 inh inactive, SIAE inh inactive and mABHD4 FP inactive.
For CCOc1ccc(C2C(C(=O)c3ccco3)=C(O)C(=O)N2CCCn2ccnc2)cc1OC (stereo unspecified) the results were PRMT1 inh inactive, TCR CD3 inh inactive, HTRA1 inh inactive, SIAE inh inactive and mABHD4 FP inactive.
`CCOC(=O)C1=C(C)NC(=S)NC1c1ccc(-c2ccc(Cl)cc2)o1` (stereo unspecified) gave PRMT1 inh 42, TCR CD3 inh inactive, HTRA1 inh inactive, SIAE inh inactive, mABHD4 FP inactive and PRMT1 inh conf inactive.
For CC/C(=C/c1sc2ccc(C)cc2[n+]1CCO)SC the results were PRMT1 inh 52, TCR CD3 inh inactive, HTRA1 inh inactive, SIAE inh inactive, mABHD4 FP inactive and PRMT1 inh conf inactive.
For CC(C)(C)S(=O)N1C[C@H]2CC(=O)C=C2[C@@H]1CCO (stereo partly specified) the results were PRMT1 inh inactive, TCR CD3 inh inactive, SIAE inh inactive and mABHD4 FP inactive.
`Cc1cc(C)nc(N/N=C/C2=C(O)CC(c3ccc(F)cc3)CC2=O)n1` (stereo unspecified) gave PRMT1 inh inactive, TCR CD3 inh inactive, SIAE inh inactive and mABHD4 FP inactive.
Cc1cc(NC(=O)COC(=O)c2ccc(S(=O)(=O)C(F)F)cc2)n(-c2ccccc2)n1 was read as PRMT1 inh inactive, TCR CD3 inh inactive, HTRA1 inh inactive, SIAE inh inactive and mABHD4 FP inactive.
For O=C(SCc1c(O)c2ccccc2oc1=O)c1ccccc1 the results were PRMT1 inh inactive, TCR CD3 inh inactive, HTRA1 inh inactive, SIAE inh inactive and mABHD4 FP inactive.
Screening CC(C)OCCCNC(=S)Nc1ccc(S(N)(=O)=O)cc1 returned PRMT1 inh 40, TCR CD3 inh inactive, HTRA1 inh inactive, SIAE inh inactive, mABHD4 FP inactive and PRMT1 inh conf 58.
For O=C(COc1ccc([N+](=O)[O-])cc1)Nc1ccc2c(c1)CCC2 the results were PRMT1 inh inactive, TCR CD3 inh inactive, HTRA1 inh inactive, SIAE inh inactive and mABHD4 FP inactive.
